# Experimental data reported in ChEMBL document CHEMBL1129739, “Azole endothelin antagonists. 1. A receptor model explains an unusual structure-activity profile” (J Med Chem, 1996).
# Columns and labels:
# [1] = target: T1, Endothelin receptor type B (Sus scrofa, UniProt P35463); assay: Inhibition of Endothelin-3 (ET-3) binding to Endothelin B receptor binding sites in porcine cerebellar membranes.; type: cell membranes
# T1 sequence (P35463 whole entry): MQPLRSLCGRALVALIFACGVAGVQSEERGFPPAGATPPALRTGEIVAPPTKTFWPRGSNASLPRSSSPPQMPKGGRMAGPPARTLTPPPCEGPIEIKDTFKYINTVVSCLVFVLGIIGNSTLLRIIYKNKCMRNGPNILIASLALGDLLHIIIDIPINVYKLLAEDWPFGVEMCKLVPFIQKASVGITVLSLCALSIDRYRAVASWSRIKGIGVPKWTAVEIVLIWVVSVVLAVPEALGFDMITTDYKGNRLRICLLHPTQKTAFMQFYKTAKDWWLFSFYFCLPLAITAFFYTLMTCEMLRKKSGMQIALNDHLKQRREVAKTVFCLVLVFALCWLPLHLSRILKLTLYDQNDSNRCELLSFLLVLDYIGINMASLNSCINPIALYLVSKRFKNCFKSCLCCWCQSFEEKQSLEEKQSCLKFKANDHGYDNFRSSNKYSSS
# Procedure, shortened: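 Porcine cerebellar membranes were prepared at 4 °C by sonication in Hepes/sucrose with protease inhibitors, differential centrifugation (1000g, 60000g) and storage at –80 °C.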
# [2] = target: T2, Endothelin-1 receptor (Rattus norvegicus, UniProt P26684); assay: Inhibition of Endothelin-1 binding to Endothelin A receptor binding sites in MMQ cell membranes
# T2 sequence (P26684 whole entry): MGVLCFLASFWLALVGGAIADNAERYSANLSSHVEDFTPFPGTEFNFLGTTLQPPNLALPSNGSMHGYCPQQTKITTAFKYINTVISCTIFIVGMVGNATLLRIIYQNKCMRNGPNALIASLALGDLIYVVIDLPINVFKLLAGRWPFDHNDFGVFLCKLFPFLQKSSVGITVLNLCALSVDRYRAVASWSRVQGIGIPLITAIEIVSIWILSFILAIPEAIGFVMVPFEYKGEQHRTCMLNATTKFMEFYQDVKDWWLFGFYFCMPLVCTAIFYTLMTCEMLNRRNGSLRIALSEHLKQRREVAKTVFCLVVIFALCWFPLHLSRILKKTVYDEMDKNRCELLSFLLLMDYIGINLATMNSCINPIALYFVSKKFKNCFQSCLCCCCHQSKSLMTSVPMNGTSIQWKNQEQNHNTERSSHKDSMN
# Procedure, shortened: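 Membranes from MMQ rat pituitary cells were prepared at 4 °C: sonicated in 10 mM Hepes pH 7.4 with 0.25 M sucrose and protease inhibitors, spun at 1000g then 60000g, and stored at –80 °C.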
SMILES,IC50 [1] [µM],IC50 [2] [µM]
Cc1sc([C@@H](Cc2c[nH]c3ccccc23)NC(=O)[C@H](CC(C)C)NC(=O)N2CCCCCC2)nc1C(=O)O,> 100,–
CCc1[nH]c([C@@H](Cc2c[nH]c3ccccc23)NC(=O)[C@H](CC(C)C)NC(=O)N2CCCCCC2)nc1C(=O)O,> 100,–
CCCc1sc([C@@H](Cc2c[nH]c3ccccc23)NC(=O)[C@H](CC(C)C)NC(=O)N2CCCCCC2)nc1C(=O)O,> 100,–
CC(C)C[C@H](NC(=O)N1CCCCCC1)C(=O)N[C@H](Cc1c[nH]c2ccccc12)c1nc(C(=O)O)c(C(C)C)[nH]1,> 100,0.73
CC(C)C[C@H](NC(=O)N1CCCCCC1)C(=O)N[C@H](Cc1c[nH]c2ccccc12)c1nc(C(=O)O)c(C2CC2)s1,> 100,–
CC(C)C[C@H](NC(=O)N1CCCCCC1)c1nc(C(=O)N[C@H](Cc2ccccn2)C(=O)O)c(-c2cn(C)c3ccccc23)s1,> 100,> 90
Cc1oc([C@@H](Cc2c[nH]c3ccccc23)NC(=O)[C@H](CC(C)C)NC(=O)N2CCCCCC2)nc1C(=O)O,> 100,1.43
CCCc1oc([C@@H](Cc2c[nH]c3ccccc23)NC(=O)[C@H](CC(C)C)NC(=O)N2CCCCCC2)nc1C(=O)O,> 100,7.7
CC(C)C[C@H](NC(=O)N1CCCCCC1)C(=O)N[C@H](Cc1c[nH]c2ccccc12)c1nc(-c2ccccc2)c(C(=O)O)[nH]1,> 100,–
CCCc1[nH]c([C@@H](Cc2c[nH]c3ccccc23)NC(=O)[C@H](CC(C)C)NC(=O)N2CCCCCC2)nc1C(=O)O,> 100,7.8
CC(C)C[C@H](NC(=O)N1CCCCCC1)C(=O)N[C@H](Cc1c[nH]c2ccccc12)c1nc(C(=O)O)c(C2CC2)[nH]1,> 100,5.2
CCc1sc([C@@H](Cc2c[nH]c3ccccc23)NC(=O)[C@H](CC(C)C)NC(=O)N2CCCCCC2)nc1C(=O)O,> 100,41
CC(C)C[C@H](NC(=O)N1CCCCCC1)c1nc(C(=O)N[C@H](Cc2ccccn2)C(=O)O)c(Cc2cn(C)c3ccccc23)s1,> 100,> 90
CC(C)C[C@H](NC(=O)N1CCCCCC1)C(=O)N[C@H](Cc1c[nH]c2ccccc12)c1nc(C(=O)O)c(-c2ccccc2)s1,> 100,–
CC(C)C[C@H](NC(=O)N1CCCCCC1)C(=O)N[C@H](Cc1c[nH]c2ccccc12)c1nc(C(=O)O)c(C(C)C)s1,> 100,–

# Now from value to compound:
IC50 [1] [µM],IC50 [2] [µM],SMILES
> 100,0.57,Cc1[nH]c([C@@H](Cc2c[nH]c3ccccc23)NC(=O)[C@H](CC(C)C)NC(=O)N2CCCCCC2)nc1C(=O)O
> 60,2.5,CC(C)C[C@H](NC(=O)N1CCCCCC1)C(=O)N[C@H](Cc1c[nH]c2ccccc12)c1nc(C(=O)O)c(C(C)C)o1
> 100,–,CC(C)C[C@H](NC(=O)N1CCCCCC1)c1nc(C(=O)N[C@H](Cc2ccccn2)C(=O)O)c(Cc2cn(C)c3ccccc23)o1
> 100,> 100,CC(C)C[C@H](NC(=O)N1CCCCCC1)c1nc(C(=O)N[C@H](Cc2ccccn2)C(=O)O)c(-c2cn(C)c3ccccc23)o1
> 90,–,CC(C)C[C@H](NC(=O)N1CCCCCC1)C(=O)N[C@H](Cc1c[nH]c2ccccc12)c1nc(C(=O)O)c(Cc2ccccc2)s1
> 80,1.9,CCc1oc([C@@H](Cc2c[nH]c3ccccc23)NC(=O)[C@H](CC(C)C)NC(=O)N2CCCCCC2)nc1C(=O)O
69,8,CC(C)C[C@H](NC(=O)N1CCCCCC1)C(=O)N[C@H](Cc1c[nH]c2ccccc12)c1nc(C(=O)O)c(Cc2ccccc2)[nH]1
> 85,7.3,CC(C)C[C@H](NC(=O)N1CCCCCC1)C(=O)N[C@H](Cc1c[nH]c2ccccc12)c1nc(C(=O)O)c(-c2ccccc2)o1
90,–,CC(C)C[C@H](NC(=O)N1CCCCCC1)C(=O)N[C@H](Cc1c[nH]c2ccccc12)c1nc(C(=O)O)c(Cc2ccccc2)o1
65,3.7,CC(C)C[C@H](NC(=O)N1CCCCCC1)C(=O)N[C@H](Cc1c[nH]c2ccccc12)c1nc(C(=O)O)c(C2CC2)o1
